Broadly, the IC50 is the point on the concentration scale where inhibition reaches its midpoint. By solubility is commonly meant the dissolved amount per volume that the medium holds. High values mean a readily soluble substance, low ones a poorly soluble substance. One may read the inhibition in vivo as the share of the control response that was lost under treatment. What is called inhibition is the percentage by which the read-out fell short of the control. A high value points to a strong effect.

In brackets after ≈: the same amount, converted by molar mass. Where only a bound is given, the exact number is not on record here.

The target of data set [1] is T1, Sodium- and chloride-dependent glycine transporter 1 (Rattus norvegicus, UniProt P28572).
T1 sequence (P28572 whole entry): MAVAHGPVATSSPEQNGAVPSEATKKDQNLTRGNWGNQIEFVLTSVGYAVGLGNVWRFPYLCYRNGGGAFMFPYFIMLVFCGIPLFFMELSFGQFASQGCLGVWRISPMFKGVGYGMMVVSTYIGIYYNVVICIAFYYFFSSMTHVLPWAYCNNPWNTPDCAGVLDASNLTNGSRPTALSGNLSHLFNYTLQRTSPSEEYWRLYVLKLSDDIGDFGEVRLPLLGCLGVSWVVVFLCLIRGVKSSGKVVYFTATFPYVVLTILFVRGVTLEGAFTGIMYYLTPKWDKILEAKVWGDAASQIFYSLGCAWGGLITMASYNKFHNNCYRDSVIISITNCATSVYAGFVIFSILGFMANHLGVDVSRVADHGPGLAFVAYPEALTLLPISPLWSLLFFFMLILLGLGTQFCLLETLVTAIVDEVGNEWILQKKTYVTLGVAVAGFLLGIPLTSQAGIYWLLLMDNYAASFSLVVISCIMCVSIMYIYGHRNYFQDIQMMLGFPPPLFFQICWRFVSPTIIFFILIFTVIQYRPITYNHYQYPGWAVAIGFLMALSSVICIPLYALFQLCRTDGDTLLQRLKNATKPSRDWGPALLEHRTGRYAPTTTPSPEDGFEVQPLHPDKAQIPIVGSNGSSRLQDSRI
The data set can be described thus: Displacement of [3H]glycine from rat GlyT1 expressed in rat C6 cells after 30 mins by scintillation counting. In kind it is cell-based. In a few lines:
(§1)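 Rat GlyT1-expressing C6 cells grown in D-MEM/10% FCS, 37 °C, 5% CO2, plated 2 days ahead. Cells washed, then preincubated 30 min with compound in HEPES buffer pH 7.4 (NaCl, KCl, MgCl2, CaCl2, glucose, L-alanine). Uptake started with [3H]glycine, 10 min at 37 °C. Nonspecific uptake defined with 3 mmol/L sarcosine. Cells washed with ice-cold PBS, lysed in 0.1 mol/L NaOH, scintillation counted; mean ± SEM of three independent experiments.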

Data set [2] can be described thus: Aqueous solubility of the compound at pH 6.8. In kind it is physicochemical. In a few lines:
(§2)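 Compound suspension held at 25 °C for 20 h; precipitate removed by filtration and dissolved concentration in filtrate measured by HPLC.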

Data set [3] is described as follows: Aqueous solubility of the compound at pH 1.2. It is filed as physicochemical. In outline:
as §2

The next data set has as its system Mus musculus. The data set can be described thus: Antipsychotic activity in ICR mouse assessed as inhibition of (+)-HA966-induced hyperlocomotion at 10 mg/kg, ip administered 20 mins prior (+)-HA966] challenge measured every 90 mins. It is filed as functional. To be noted: route intraperitoneal. In outline:
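Mice, 16 per group, pretreated with reserpine 10 mg/kg ip 19 h and α-methyl-para-tyrosine methyl ester 250 mg/kg ip 30 min before bilateral intracerebroventricular (+)-HA966 80 µg/mouse; ACSF+vehicle controls. Locomotor activity integrated over 90 min immediately after (+)-HA966. Percent inhibition = 100 × [(HA966+vehicle − ACSF+vehicle) − (HA966+compound − ACSF+vehicle)] / (HA966+vehicle − ACSF+vehicle).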

In data set [4] the target is T2, Sodium- and chloride-dependent glycine transporter 1 (Rattus norvegicus) (UniProt P28572).
T2 sequence (whole entry): T1 sequence (P28572 whole entry)
Put plainly: Displacement of [3H]glycine from rat GlyT1 expressed in rat C6 cells at 10 uM after 30 mins by scintillation counting. It is filed as cell-based. In outline: as §1
(In general: Loss of bound radioactivity is the signal in a displacement assay; it reports binding, not function.)

Data set [5] concerns the target T3, Sodium- and chloride-dependent glycine transporter 2 (Rattus norvegicus, UniProt P58295).
T3 sequence (P58295 whole entry): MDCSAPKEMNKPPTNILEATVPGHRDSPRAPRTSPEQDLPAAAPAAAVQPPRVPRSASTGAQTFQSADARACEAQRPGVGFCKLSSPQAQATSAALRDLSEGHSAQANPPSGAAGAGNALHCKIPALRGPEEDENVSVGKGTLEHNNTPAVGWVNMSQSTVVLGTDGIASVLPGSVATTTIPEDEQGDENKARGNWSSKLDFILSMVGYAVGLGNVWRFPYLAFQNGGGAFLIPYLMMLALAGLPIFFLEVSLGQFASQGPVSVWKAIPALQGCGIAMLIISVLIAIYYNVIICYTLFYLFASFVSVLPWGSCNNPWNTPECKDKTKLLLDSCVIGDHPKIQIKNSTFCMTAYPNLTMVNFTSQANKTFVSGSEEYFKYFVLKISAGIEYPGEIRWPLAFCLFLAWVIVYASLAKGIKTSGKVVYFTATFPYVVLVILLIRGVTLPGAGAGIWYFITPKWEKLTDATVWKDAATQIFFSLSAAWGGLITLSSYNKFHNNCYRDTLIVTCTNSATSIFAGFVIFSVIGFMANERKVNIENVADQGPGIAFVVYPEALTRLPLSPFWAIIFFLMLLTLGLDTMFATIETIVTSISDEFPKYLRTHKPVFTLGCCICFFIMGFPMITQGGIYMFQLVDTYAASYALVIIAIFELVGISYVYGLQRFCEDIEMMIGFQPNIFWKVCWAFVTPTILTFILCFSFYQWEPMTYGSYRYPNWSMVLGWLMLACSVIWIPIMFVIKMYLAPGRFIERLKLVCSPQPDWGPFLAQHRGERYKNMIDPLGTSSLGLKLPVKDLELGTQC
The data set can be described thus: Displacement of [3H]glycine from Wistar rat brain GlyT2 after 10 mins by scintillation counting. In a few lines: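 Primary brainstem cells from Wistar rat fetuses (E17) were papain-dispersed, plated on poly-L-lysine, and cultured 14–21 days. The assay buffer, pH 7.4, contained 3 mmol/L sarcosine; wells were preincubated 10 min at 37 °C. Compound was added with ~0.3 µM [3H]glycine for 10 min at 37 °C, followed by four ice-cold washes, NaOH lysis and scintillation counting. Specific uptake was defined with 3 mmol/L glycine; mean ± SEM of three independent experiments.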

The next data set is filed under the species Rattus norvegicus. Put plainly: Selectivity ratio of IC50 for rat GlyT2 to IC50 for rat GlyT1.

Compound `CCc1nnc(-c2ccc(-c3ccccc3)cc2)n1-c1cccc2nc[nH]c12` showed a half-inhibitory concentration (IC50) in data set [1] of 7.5 µM.
As for `CCc1nnc(-c2ccc(-c3ccccc3)cc2)n1-c1cccc2cnccc12`, the solubility in data set [2] was 5 µM (≈ 1.88 µg/mL); in data set [3], more than 100 µM.
Regarding `CC(C)c1nnc(-c2ccc(-c3ccccc3)cc2)n1-c1ccccc1F`, in the data set with Mus musculus, the inhibition in vivo at 10 mg/kg was found to be 70%. Also, the solubility was less than 1 µM in data set [2] and 5 µM (≈ 1.79 µg/mL) in data set [3].
Regarding `CCc1nnc(-c2ccc(-c3ccccc3)cc2)n1-c1cccc2c(=O)[nH]ccc12`, the inhibition in data set [4] came out at 16%. Also, in data set [1], the concentration for half-maximal inhibition (IC50) is more than 10 µM.
For `CCc1nnc(-c2ccc(-c3ccccc3)cc2)n1-c1cccc2c1CCNC2`, the inhibition in data set [4] amounted to 25%. In data set [1], this compound had an IC50 of more than 10 µM.
The compound `CCc1nnc(-c2ccc(-c3ccccc3)cc2)n1-c1cccc2ccn(C)c12` gave an IC50 in data set [1] of 3 µM.
As for `CCc1nnc(-c2ccc(-c3ccccc3)cc2)n1-c1cccc2cn[nH]c12`, the IC50 in data set [1] came out at 5.6 µM. This IC50 is about 1.9-fold higher than that of the compound before.
The same measure, in the same setting: then `CCc1nnc(-c2ccc(-c3ccccc3)cc2)n1-c1cccc2[nH]ncc12`, with 2.8 µM.
Consider `CCc1nnc(-c2ccc(-c3ccccc3)cc2)n1-c1cccc2ccncc12`, for which the figures for the concentration for half-maximal inhibition (IC50) in data set [5] and in data set [1] were 4.2 µM and 0.8 µM, respectively. For the same compound, the solubility in data set [2] was 11 µM (≈ 4.14 µg/mL); in data set [3] it was more than 100 µM. In addition, in the data set listed under Rattus norvegicus, the Ratio IC50 was determined as 5.3.
As to `CCc1nnc(-c2ccc(-c3ccccc3)cc2)n1Cc1ccncc1`, in data set [4], the inhibition turned out to be 15%. Further, the half-inhibitory concentration (IC50) in data set [1] is more than 10 µM.
`CCc1nnc(-c2ccc(-c3ccccc3)cc2)n1-c1ccccc1F`: the solubility in data set [2] was less than 1 µM; in data set [3], 96 µM (≈ 33 µg/mL). For the same compound, the Ratio IC50 in the data set listed under Rattus norvegicus is 1.
For `CCc1nnc(-c2ccc(-c3ccccc3)cc2)n1-c1cccc2ncccc12`, the half-inhibitory concentration (IC50) in data set [5] amounted to 2.7 µM; in data set [1] it was 0.82 µM. In addition, the solubility in data set [2] was 9 µM (≈ 3.39 µg/mL); in data set [3] it was more than 100 µM. Besides, the Ratio IC50 in the data set filed under Rattus norvegicus is 3.3.
`CCc1nnc(-c2ccc(-c3ccccc3)cc2)n1-c1nccc2ccccc12` displayed a 50% inhibitory concentration (IC50) in data set [1] of 1.4 µM.
Consider `CCc1nnc(-c2ccc(-c3ccccc3)cc2)n1-c1cncc2ccccc12`, for which the IC50 in data set [1] worked out at 3.7 µM. Against the preceding compound, the IC50 is about 2.6-fold higher.
`CCc1nnc(-c2ccc(-c3ccccc3)cc2)n1-c1ccnc2ccccc12`: the IC50 in data set [1] was determined as 1.7 µM.
Compound `CCc1nnc(-c2ccc(-c3ccccc3)cc2)n1-c1cccc2cc[nH]c12` returned an IC50 in data set [1] of 22 µM.
For the compound `CCc1nnc(-c2ccc(-c3ccccc3)cc2)n1-c1cccc2c[n+]([O-])ccc12`, the inhibition in data set [4] turned out to be 28%. Further, in data set [1], the IC50 was more than 10 µM.
With `CCc1nnc(-c2ccc(-c3ccccc3)cc2)n1-c1cccc2cccnc12`, the results for the concentration for half-maximal inhibition (IC50) in data set [5] and in data set [1] were 0.38 µM and 0.3 µM, respectively. The solubility in data set [2] is 23 µM (≈ 8.66 µg/mL); in data set [3], more than 100 µM. Also, the Ratio IC50 in the data set listed under Rattus norvegicus was 1.3.
On to `CCc1nnc(-c2ccc(-c3ccccc3)cc2)n1C(C)c1ccncc1` (stereo unspecified), for which, in data set [4], the inhibition is 36%. The compound further returned a half-maximal inhibitory concentration (IC50) in data set [1] of more than 10 µM.

(Values after ChEMBL document CHEMBL1926645, “Synthesis and biological evaluation of (4H-1,2,4-triazol-4-yl)isoquinoline derivatives as selective glycine transporter 1 inhibitors” (Bioorg Med Chem, 2012).)
